Screening data deposited in PubChem by several laboratories.
Shown are actives, neighbours in structure and some others; about 2.1% of the full set was active somewhere.
m5-HT2A agonist – mouse HTR2A agonism via beta-arrestin recruitment; P35363; CHO-K1 mHTR2A beta-arrestin complementation, luminescence; percent of 30 µM serotonin response; activation, % at 7.6 µM; actives 0.66% (n = 360,000); AID 624169;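 active = activation above a run cutoff, the mean activation of all tested compounds plus 3 SD, cut at about 14% in these data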
Target sequence (P35363 whole entry, looked up): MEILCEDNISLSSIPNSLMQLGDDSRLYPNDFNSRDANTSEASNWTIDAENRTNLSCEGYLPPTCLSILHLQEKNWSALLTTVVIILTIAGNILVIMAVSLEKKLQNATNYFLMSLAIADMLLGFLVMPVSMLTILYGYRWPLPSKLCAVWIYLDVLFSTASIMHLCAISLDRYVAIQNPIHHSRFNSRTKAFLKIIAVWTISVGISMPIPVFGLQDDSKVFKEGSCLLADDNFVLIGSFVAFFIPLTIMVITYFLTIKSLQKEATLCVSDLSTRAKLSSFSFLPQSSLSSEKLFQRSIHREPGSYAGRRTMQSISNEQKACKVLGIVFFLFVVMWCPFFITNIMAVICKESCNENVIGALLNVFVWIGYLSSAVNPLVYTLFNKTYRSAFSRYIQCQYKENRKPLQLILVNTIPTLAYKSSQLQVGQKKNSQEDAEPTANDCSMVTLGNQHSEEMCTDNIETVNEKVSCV
APJ antagonist – blocks the human apelin receptor APJ; AID 2521; CHO-K1 APJ beta-arrestin complementation, luminescence; actives 0.32% (n = 330,000); P35414; inhibition, % at 20 µM;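 active = inhibition above about 40% at 20 µM, limit read from the data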;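 also: cells challenged with 10 nM apelin-13 agonist together with compound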
CCR6 antag – antagonists of human CCR6 receptor. CHO-K1 CCR6 PathHunter beta-arrestin, luminescence, CCL20-stimulated. inhibition, % at 20 µM. actives 0.49% (n = 340,000). AID 493098. P51684;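 active = compounds whose inhibition of the agonist-driven luminescence signal at 20 µM reaches about 50%, limit read from the data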;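 also: cells stimulated with CCL20 at 14 nM final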
APJ ag – agonists of human APJ apelin receptor; P35414; CHO-K1 APJ PathHunter beta-arrestin, luminescence; 0% DMSO wells, 100% apelin; activation, % at 20 µM; actives 0.11% (n = 330,000);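 active = activation more than six SD over the plate average, tested at 20 µM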
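Test system: CHO-K1 APJ beta-arrestin complementation cell line | Compound: Single test compound dose, 20 µM final, 1% DMSO | Incubation: Compound 90 min 25 °C, reagent 1 h | Measured by: beta-gal luminescence | Read-out basis: APJ–arrestin association signal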
EBI2 block – EBI2 (human) antagonism | P32249 | actives 0.81% (n = 360,000) | EBI2 beta-arrestin recruitment, luminescence, 7a,25-OHC stimulated | inhibition, % at 5 µM; in the data active = inhibition above about 38%;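 also: enzyme fragment complementation signal reports receptor beta-arrestin coupling in cells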
CXCR6 inh – CXCR6 (human) receptor inhibition. O00574. CHO-K1 PathHunter CXCR6 beta-arrestin, luminescence. inhibition, % at 20 µM. actives 0.36% (n = 360,000); in the data active = inhibition above about 34%, passing the limit was not always enough;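 also: antagonist mode with CXCL16 agonist at 10 nM final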
MOR ag counter – activates human mu opioid receptor in HTR2A counterscreen; U2OS OPRM1 beta-arrestin PathHunter, luminescence; DMSO 0%, DAMGO 9.3 µM 100%; activation, % at 9.3 µM; shares compounds with m5-HT2A agonist; actives 5.3% (n = 2,300);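 active = mean activation above the mean of DMSO-only wells plus 3 SD, cut at about 0.5% in these data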
m5-HT2A ag conf – mouse HTR2A agonism confirmed; shares compounds with m5-HT2A agonist; CHO-K1 PathHunter beta-arrestin recruitment, luminescence; DMSO 0%, 30 µM serotonin 100%; activation, % at 7.6 µM; actives 19% (n = 2,300);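 active = mean activation across triplicates above the hit threshold derived in the original primary screen, cut at about 15% in these data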
Large screens that a line does not name were inactive (follow-up assays come after a bar, where shown).

CC(=O)c1c(C(C)=O)c(C)n(-c2cccc([N+](=O)[O-])c2)c1C	none
O=C(O)CCCc1nc2ccccc2s1	none
CCOC(=O)[C@]12CCCC=C1N(Cc1cccc3ccccc13)C(=O)[C@H](CC(=O)N1CCC(c3ccccc3)CC1)C2	m5-HT2A agonist 17 (no result: APJ antagonist, CCR6 antag, APJ ag) | MOR ag counter inactive | m5-HT2A ag conf inactive
CC(C)(C)c1ccc(/C=C/C(=O)N2CCOCC2)cc1	none
N/C(=N\OC(=O)c1ccccc1Cl)c1cccc([N+](=O)[O-])c1	m5-HT2A agonist 15 | MOR ag counter inactive | m5-HT2A ag conf inactive
COc1ccc(CCN2CC(C(=O)NCCCn3nc(C)cc3C)CCC2=O)cc1 (stereo not drawn)	m5-HT2A agonist 18 | MOR ag counter inactive | m5-HT2A ag conf inactive
CC1(OC(=O)C2CCCC2)C(=O)C=C2C=C(c3ccsc3)N(C3CC3)C=C2C1=O (stereo not drawn)	m5-HT2A agonist 15 | MOR ag counter inactive | m5-HT2A ag conf inactive
COc1ccccc1N1CCN(C(=O)COc2ccc(S(=O)(=O)NC(C)C)cc2)CC1	m5-HT2A agonist 15 | MOR ag counter inactive | m5-HT2A ag conf inactive
CCOc1ccc(N(Cc2cc3cc(C)ccc3[nH]c2=O)S(=O)(=O)c2ccccc2)cc1	none
Cc1nc(NC(=O)c2ccco2)sc1C(=O)O	m5-HT2A agonist 19 (no result: APJ antagonist, APJ ag) | MOR ag counter inactive | m5-HT2A ag conf inactive
CCOC(=O)c1ccc(NC(=O)Cn2nnc(-c3ccccc3)n2)cc1	m5-HT2A agonist 21 | MOR ag counter inactive | m5-HT2A ag conf inactive
COC(=O)c1ccc2c(=O)[nH]c(COC(=O)CCC(=O)c3ccc(Cl)cc3)nc2c1	none
C[C@H](CO)N1C[C@H](C)[C@H](CN(C)S(=O)(=O)c2cccs2)OCc2cnnn2CCCC1=O	none (no result: APJ antagonist, CCR6 antag, APJ ag)
COc1cccc(C=Nc2ccc3c(c2)CCC3)c1O	m5-HT2A agonist 15 | MOR ag counter inactive | m5-HT2A ag conf inactive
N#C[C@H]1C2OC2c2ccccc2N1C(=O)c1ccccc1 (stereo partly drawn)	none
O=C(O)c1nn(CC(=O)N(C2CCCCC2)C2CCCCC2)c(=O)c2ccccc12	m5-HT2A agonist 33 | MOR ag counter inactive | m5-HT2A ag conf inactive
Cn1ncc([N+](=O)[O-])c1C(=O)Nc1ccccc1C#N	m5-HT2A agonist 16 (no result: APJ antagonist, CCR6 antag, APJ ag) | MOR ag counter inactive | m5-HT2A ag conf inactive
Fc1cccc(Cc2c(-c3ccccc3)nc3c4ccccc4ccn23)c1	none (no result: APJ antagonist, CCR6 antag, APJ ag)
Clc1ncc(CN2CCN(c3ccccc3)CC2)s1	m5-HT2A agonist 31 | MOR ag counter inactive | m5-HT2A ag conf 84
CCOC(=O)N1CCN(C(=O)COc2ccc([N+](=O)[O-])cc2)CC1	none
CC(C)(CC(=O)O)CC(=O)NCc1c(Cl)cccc1Sc1ccc(Cl)cc1	m5-HT2A agonist 15 | MOR ag counter inactive | m5-HT2A ag conf inactive
CC(=O)Nc1ccc(C(=O)N2CCCC(c3cc(C(=O)NCc4ccccc4)no3)C2)cc1 (stereo not drawn)	none (no result: APJ antagonist, CCR6 antag, APJ ag)
COC(=O)c1ccccc1NC(=O)N1CCN(S(=O)(=O)c2ccc(Cl)cc2)CC1	m5-HT2A agonist 17 | MOR ag counter inactive | m5-HT2A ag conf inactive
CCc1cccc(C)c1N=Cc1c(O)c2ccccc2oc1=O	none
CCOc1ccccc1NC(=O)CSc1nnc(CNC(=O)c2ccccc2F)o1	m5-HT2A agonist 17 | MOR ag counter inactive | m5-HT2A ag conf inactive
CCCN1C[C@H](CSC)C[C@@H]2c3cccc4[nH]cc(c34)C[C@H]21	m5-HT2A agonist 113 | MOR ag counter inactive | m5-HT2A ag conf 160
CCSc1ccc([C@@H]2[C@H]3C(=O)N(C)C(=O)[C@H]3[C@]3(C(=O)OC)CCCCN23)cc1	m5-HT2A agonist 17 | MOR ag counter inactive | m5-HT2A ag conf inactive
CCCCNC(=O)c1nc(C2CCN(S(=O)(=O)c3ccccc3C(F)(F)F)CC2)oc1-c1ccccc1	none (no result: APJ antagonist, CCR6 antag, APJ ag)
CC(CCc1ccccc1)NC(=O)COC(=O)c1ccc([N+](=O)[O-])cc1 (stereo not drawn)	none
COC(=O)[C@@]1(Cc2ccc(OC)cc2)[C@@H]2[C@@H](CC(=O)[C@H]2CC(=O)C(=O)N(C)C)CN1C(=O)c1ccccc1	m5-HT2A agonist 18 | MOR ag counter inactive | m5-HT2A ag conf inactive
CC1=NN(c2ccccc2)C(=O)/C1=C/c1cccc(C)c1	none
CCOC(=O)c1[nH]c2ccccc2c1NC(=O)Nc1ccc(OC)cc1	m5-HT2A agonist 25 | MOR ag counter inactive | m5-HT2A ag conf inactive
COC(=O)Cc1c(C)c2ccc(OCC(=O)N3CCCC(C)C3)c(C)c2oc1=O (stereo not drawn)	m5-HT2A agonist 15 | MOR ag counter inactive | m5-HT2A ag conf inactive
Cc1ncc(CN2CCC(n3nccc3NC(=O)c3ccccc3)CC2)s1	none
CN1C(=O)C(CC(=O)NC2CCCCC2)SC1=Nc1ccccc1 (stereo not drawn)	m5-HT2A agonist 23 | MOR ag counter inactive | m5-HT2A ag conf inactive
O=C1CN(C(=O)C2CCC(=O)N(CCc3ccc(Cl)cc3)C2)CCN1 (stereo not drawn)	m5-HT2A agonist 17 | MOR ag counter inactive | m5-HT2A ag conf inactive
Cc1ccc(Nc2ccc([N+](=O)[O-])nc2[N+](=O)[O-])cc1	m5-HT2A agonist 15 | MOR ag counter inactive | m5-HT2A ag conf inactive
CCOC(=O)C1CCN(Cc2cccc(Oc3ccc(Cl)cc3)c2)CC1	m5-HT2A agonist 20 | MOR ag counter inactive | m5-HT2A ag conf 70
CCCC(=O)Nc1ccc(N2CCN(C(=O)c3cc4ccccc4o3)CC2)cc1	none
CC(C)NNC(=O)c1ccncc1	m5-HT2A agonist 28 | MOR ag counter inactive | m5-HT2A ag conf 45
O=C(Cn1cc(C(F)(F)F)ccc1=O)Nc1ccc2c(c1)OCO2	m5-HT2A agonist 17 (no result: APJ antagonist, CCR6 antag, APJ ag) | MOR ag counter inactive | m5-HT2A ag conf inactive
CCOCCCNC(=O)C1(O)c2cc(Br)ccc2NC(=O)N1c1ccc(CC)cc1 (stereo not drawn)	m5-HT2A agonist 18 | MOR ag counter inactive | m5-HT2A ag conf inactive
CC1(NC(=O)Cn2cc(C(F)(F)F)ccc2=O)CCS(=O)(=O)C1 (stereo not drawn)	none
COc1ccc2[nH]cc(CCNC(=O)c3ccccc3Cl)c2c1	none
Nc1c(C(=O)NCCc2ccc(Cl)cc2)sc2ccc(S(=O)(=O)N3CCCCC3)cc12	none (no result: m5-HT2A agonist, CCR6 antag, EBI2 block, CXCR6 inh)
COCCN(CC1CCCN(C2Cc3ccccc3C2)C1)C(=O)CCC(N)=O (stereo not drawn)	none
Cn1c(=O)c2c(nc(Oc3ccccc3N)n2C)n(C)c1=O	m5-HT2A agonist 16 | MOR ag counter inactive | m5-HT2A ag conf inactive
